According to ChEMBL document CHEMBL1126019, “Synthesis, stability, and biological evaluation of water-soluble prodrugs of a new echinocandin lipopeptide. Discovery of a potential clinical agent for the treatment of systemic candidiasis and Pneumocystis carinii pneumonia (PCP)” (J Med Chem, 1992):
Numbered stars: 1 amine (or outer) side, 2 acyl side, 3 side chain; on linkers, the order of the positions; unused ones are H or OH. Bridge positions count the residues as written; N and C are the ends. Square brackets hold non-standard residues; d marks the D form. Peptide text beside a SMILES is read from it. * marks the point of attachment. Orn(4R-OH,5R-OH) = O=C([C@H](C[C@@H](O)[C@@H](O)N[*:3])N[*:1])[*:2]; hTyr(3S-OH,4S-OH) = N[C@H](C(=O)O)[C@H](O)[C@@H](O)c1ccc(O)cc1; Pro(3S-OH,4S-Me) = C[C@H]1CN[C@H](C(=O)O)[C@H]1O; Benzoyl(4-octyloxy) = CCCCCCCCOc1ccc(C(=O)*)cc1; Hyp = O=C(O)[C@@H]1C[C@@H](O)CN1

Columns and labels:
Fungi [1] = experiment: (§1) Minimum fungicidal concentration against Candida albicans MY 1055; assay type: functional, organism-based
In short: (§2)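 Clinical isolates in yeast nitrogen base with 1% dextrose, inoculated with about 5×10^3 CFU per well. Drug was tested by 2-fold serial dilution from 128 to 0.06 µg/mL, with growth for 24 h at 35 °C. 1.5-µL aliquots were then spotted onto Sabouraud dextrose agar and incubated at 35 °C for 24 h. MFC was the lowest concentration giving fewer than five colonies per spot. Duplicate determinations.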

Fungi [2] = experiment: (§3) Minimum fungicidal concentration against Candida parapsilosis MY 1010; assay type: functional, organism-based; in short: as §2
[3] = Inhibitory activity against glucan synthesis; assay type: functional
Homo sapiens = species: Homo sapiens; experiment: Hemolytic potential was determined as the minimum lytic concentration against human red blood cells; assay type: functional, cell-based
In short: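 Compounds were serially diluted in water containing 10% DMSO and added to whole human blood, then incubated 2 h at 37 °C. Red cell lysis was scored visually, and the lowest lytic concentration was recorded.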

Fungi [4] = experiment: (§4) Minimum fungicidal concentration against Candida albicans MY 1028; assay type: functional, organism-based; in short: as §2
Fungi [5] = experiment: (§5) Minimum fungicidal concentration against Candida tropicalis MY 1012; assay type: functional, organism-based; in short: as §2
Mus musculus = species: Mus musculus; experiment: Minimum effect dose required to reduce the number of colony forming units in per gram kidney of mice after being challenged, by tail vein injection, with 5 X l0e4 cells of Candida albicans (MY 1055); assay type: functional
In short: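 DBA/2 mice (5 per dose level) were infected intravenously and dosed ip with vehicle sham or 1.5, 3.0 or 6.0 mg/kg twice daily for 4 days. On day 7 post-infection, kidneys were cultured on SDA (35 °C, 24 h) and CFU/g counted. MED99 is the dose giving ≥99% CFU/g reduction versus vehicle sham.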

Rattus norvegicus = species: Rattus norvegicus; experiment: Minimum effect dose required to reduce the number of alveolor cyst load in rat Pneumocystis carinii pneumonia assay; assay type: functional
In short: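 Immunosuppressed Sprague-Dawley rats with confirmed infection (5 per dose level) were dosed subcutaneously, 0.15 and 0.60 mg/kg twice daily for 4 days. On day 5, lungs were homogenized and cysts counted microscopically in a known amount of homogenate. MED90 is the dose giving ≥90% cyst reduction versus vehicle sham controls.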

Candida albicans [6] = experiment: as §1; assay type: functional, organism-based; in short: as §2
Candida parapsilosis = experiment: as §3; assay type: functional, organism-based; in short: as §2
Candida albicans [7] = experiment: as §4; assay type: functional, organism-based; in short: as §2
Candida tropicalis = experiment: as §5; assay type: functional, organism-based; in short: as §2
Fungi [8] = experiment: Minimum fungicidal concentration against Candida pseudotropicalis MY 1100; assay type: functional, organism-based
In short: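 Clinical isolates were inoculated at about 5×10^3 CFU into yeast nitrogen base with 1% dextrose, with drug in 2-fold dilutions from 128 to 0.06 µg/mL, and grown 24 h at 35 °C. Then 1.5 µL aliquots were spotted on Sabouraud dextrose agar and held 24 h at 35 °C. MFC is the lowest concentration giving fewer than five colonies per spot, from duplicate determinations.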

In the case of `CCC(C)CC(C)CCCCCCCCC(=O)N[C@H]1C[C@@H](O)[C@@H](O)NC(=O)[C@@H]2[C@@H](O)CCN2C(=O)[C@H]([C@@H](O)CC(N)=O)NC(=O)[C@H]([C@H](O)[C@@H](O)c2ccc(OC(=O)CCN)cc2)NC(=O)[C@@H]2C[C@@H](O)CN2C(=O)[C@H]([C@H](C)O)NC1=O` (stereo partly specified), the Concentration (Fungi [1]) is reported as 1 µg/mL, the Concentration (Fungi [2]) is reported as 16 µg/mL and the IC50 [3] is reported as 0.2 µM. The Concentration (Homo sapiens) was 100 µg/mL, the Concentration (Fungi [4]) was 1 µg/mL and the Concentration (Fungi [5]) was 0.5 µg/mL.
Work on `CCC(C)CC(C)CCCCCCCCC(=O)N[C@H]1C[C@@H](O)[C@@H](O)NC(=O)[C@@H]2[C@@H](O)CCN2C(=O)[C@H]([C@@H](O)CC(N)=O)NC(=O)[C@H]([C@H](O)[C@@H](O)c2ccc(O)cc2)NC(=O)[C@@H]2C[C@@H](O)CN2C(=O)[C@H]([C@@H](C)O)NC1=O` (stereo partly specified) yielded an MED99 (Mus musculus) of 3 mg/kg and an MED90 (Rattus norvegicus) of 0.15 mg/kg.
With `CCC(C)CC(C)CCCCCCCCC(=O)N[C@H]1C[C@@H](O)[C@@H](O)NC(=O)[C@@H]2[C@@H](O)CCN2C(=O)[C@H]([C@@H](O)CC(N)=O)NC(=O)[C@H]([C@H](O)[C@@H](O)c2ccc(OC(=O)NCCC(=O)O)cc2)NC(=O)[C@@H]2C[C@@H](O)CN2C(=O)[C@H]([C@@H](C)O)NC1=O` (stereo partly specified) the MED99 (Mus musculus) was > 6 mg/kg and the MED90 (Rattus norvegicus) was > 0.6 mg/kg.
`CCCCCCCCOc1ccc(C(=O)N[C@H]2C[C@@H](O)[C@@H](O)NC(=O)[C@@H]3[C@@H](O)[C@@H](C)CN3C(=O)[C@H]([C@@H](C)O)NC(=O)[C@H]([C@H](O)[C@@H](O)c3ccc(O)cc3)NC(=O)[C@@H]3C[C@@H](O)CN3C(=O)[C@H]([C@@H](C)O)NC2=O)cc1` [CILOFUNGIN] ({Benzoyl(4-octyloxy)}-[Orn(4R-OH,5R-OH)]T[Hyp][hTyr(3S-OH,4S-OH)]T[Pro(3S-OH,4S-Me)]; lactam 1-C) showed a Concentration (Candida albicans [6]) of 0.5 µg/mL, an MED99 (Mus musculus) of 3 mg/kg and a Concentration (Candida parapsilosis) of 16 µg/mL. For the same molecule, the IC50 [3] was 1 µM, the Concentration (Homo sapiens) was > 400 µg/mL and the Concentration (Candida albicans [7]) was 0.5 µg/mL. The MED90 (Rattus norvegicus) was > 2.5 mg/kg and the Concentration (Candida tropicalis) was 0.25 µg/mL.
In the case of `CCC(C)CC(C)CCCCCCCCC(=O)N[C@H]1C[C@@H](O)[C@@H](O)NC(=O)[C@@H]2[C@@H](O)CCN2C(=O)[C@H]([C@@H](O)CC(N)=O)NC(=O)[C@H]([C@H](O)[C@@H](O)c2ccc(OC(=O)CN)cc2)NC(=O)[C@@H]2C[C@@H](O)CN2C(=O)[C@H]([C@H](C)O)NC1=O` (stereo partly specified), the Concentration (Fungi [8]) is reported as 2 µg/mL, the Concentration (Fungi [1]) is reported as 0.5 µg/mL and the IC50 [3] is reported as 0.05 µM. For the same molecule, the Concentration (Homo sapiens) was 100 µg/mL, the Concentration (Fungi [4]) was 1 µg/mL and the Concentration (Fungi [5]) was < 0.06 µg/mL.
For `CCC(C)CC(C)CCCCCCCCC(=O)N[C@H]1C[C@@H](O)[C@@H](O)NC(=O)[C@@H]2[C@@H](O)CCN2C(=O)[C@H]([C@@H](O)CC(N)=O)NC(=O)[C@H]([C@H](O)[C@@H](O)c2ccc(OC(=O)CCCC(=O)O)cc2)NC(=O)[C@@H]2C[C@@H](O)CN2C(=O)[C@H]([C@H](C)O)NC1=O` (stereo partly specified), the Concentration (Fungi [8]) was 2 µg/mL, the Concentration (Fungi [1]) was 0.5 µg/mL and the IC50 [3] was 1 µM. The Concentration (Homo sapiens) was > 400 µg/mL, the Concentration (Fungi [4]) was 0.5 µg/mL and the Concentration (Fungi [5]) was 0.5 µg/mL.
With `CCC(C)CC(C)CCCCCCCCC(=O)N[C@H]1C[C@@H](O)[C@@H](O)NC(=O)[C@@H]2[C@@H](O)CCN2C(=O)[C@H]([C@@H](O)CC(N)=O)NC(=O)[C@H]([C@H](O)[C@@H](O)c2ccc(OC(=O)NCC(=O)O)cc2)NC(=O)[C@@H]2C[C@@H](O)CN2C(=O)[C@H]([C@@H](C)O)NC1=O` (stereo partly specified) the MED99 (Mus musculus) was > 6 mg/kg and the MED90 (Rattus norvegicus) was > 0.3 mg/kg.
With `CCC(C)CC(C)CCCCCCCCC(=O)N[C@H]1C[C@@H](O)[C@@H](O)NC(=O)[C@@H]2[C@@H](O)CCN2C(=O)[C@H]([C@@H](O)CC(N)=O)NC(=O)[C@H]([C@H](O)[C@@H](O)c2ccc(OC(=O)OCCN(C)C)cc2)NC(=O)[C@@H]2C[C@@H](O)CN2C(=O)[C@H]([C@H](C)O)NC1=O` (stereo partly specified) the Concentration (Fungi [8]) was 1 µg/mL, the Concentration (Fungi [1]) was 0.25 µg/mL and the Concentration (Fungi [2]) was 2 µg/mL. For the same molecule, the IC50 [3] was 0.1 µM, the Concentration (Homo sapiens) was 50 µg/mL and the Concentration (Fungi [4]) was 0.125 µg/mL. It also gave a Concentration (Fungi [5]) of 0.125 µg/mL.
For `CCC(C)CC(C)CCCCCCCCC(=O)N[C@H]1C[C@@H](O)[C@@H](O)NC(=O)[C@@H]2[C@@H](O)CCN2C(=O)[C@H]([C@@H](O)CC(N)=O)NC(=O)[C@H]([C@H](O)[C@@H](O)c2ccc(OC(=O)NCC(=O)O)cc2)NC(=O)[C@@H]2C[C@@H](O)CN2C(=O)[C@H]([C@H](C)O)NC1=O` (stereo partly specified), the Concentration (Fungi [8]) was 32 µg/mL, the Concentration (Fungi [1]) was 4 µg/mL and the IC50 [3] was > 10 µM. For the same molecule, the Concentration (Homo sapiens) was > 400 µg/mL, the Concentration (Fungi [4]) was 4 µg/mL and the Concentration (Fungi [5]) was 8 µg/mL.
For `CCC(C)CC(C)CCCCCCCCC(=O)N[C@H]1C[C@@H](O)[C@@H](O)NC(=O)[C@@H]2[C@@H](O)CCN2C(=O)[C@H]([C@@H](O)CC(N)=O)NC(=O)[C@H]([C@H](O)[C@@H](O)c2ccc(OC(=O)N(C)CC(=O)O)cc2)NC(=O)[C@@H]2C[C@@H](O)CN2C(=O)[C@H]([C@H](C)O)NC1=O` (stereo partly specified), the Concentration (Fungi [8]) was 8 µg/mL, the Concentration (Fungi [1]) was 2 µg/mL and the IC50 [3] was > 1 µM. It also gave a Concentration (Homo sapiens) of 25 µg/mL, a Concentration (Fungi [4]) of 2 µg/mL and a Concentration (Fungi [5]) of 1 µg/mL.
